Assays:
Endothelin-1 receptor = biological target: T1, Endothelin-1 receptor (Rattus norvegicus, UniProt P26684); test: Binding affinity towards endothelin A receptor in prolactin secreting rat pituitary cells using [125I]ET1 as radioligand.; assay type: cell-based, Pituitary gland cell
T1 sequence (P26684 whole entry): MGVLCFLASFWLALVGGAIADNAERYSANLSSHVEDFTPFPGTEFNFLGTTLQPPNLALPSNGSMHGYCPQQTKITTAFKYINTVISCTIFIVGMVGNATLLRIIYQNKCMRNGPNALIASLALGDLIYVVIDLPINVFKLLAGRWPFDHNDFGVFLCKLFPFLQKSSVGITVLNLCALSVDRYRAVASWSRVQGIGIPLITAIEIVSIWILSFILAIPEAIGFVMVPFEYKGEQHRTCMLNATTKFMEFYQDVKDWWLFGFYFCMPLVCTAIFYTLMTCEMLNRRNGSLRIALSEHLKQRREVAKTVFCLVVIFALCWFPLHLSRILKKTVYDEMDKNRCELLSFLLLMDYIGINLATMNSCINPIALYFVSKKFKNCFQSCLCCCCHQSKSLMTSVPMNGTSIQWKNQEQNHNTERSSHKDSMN
Outline: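 Membranes from rat MMQ pituitary cells (predominantly ETA), kept at 4 °C and stored in Tris/NaCl/MgCl2 buffer pH 7.4 with protease inhibitors. Bound ligand separated by vacuum filtration on glass fiber. Nonspecific binding defined with 1 μM ET-1.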

[1] = biological target: T2, Endothelin receptor type B (Sus scrofa, UniProt P35463); test: Binding affinity towards endothelin B receptor in porcine cerebellar tissue using [125I]-ET-1 as radioligand.
T2 sequence (P35463 whole entry): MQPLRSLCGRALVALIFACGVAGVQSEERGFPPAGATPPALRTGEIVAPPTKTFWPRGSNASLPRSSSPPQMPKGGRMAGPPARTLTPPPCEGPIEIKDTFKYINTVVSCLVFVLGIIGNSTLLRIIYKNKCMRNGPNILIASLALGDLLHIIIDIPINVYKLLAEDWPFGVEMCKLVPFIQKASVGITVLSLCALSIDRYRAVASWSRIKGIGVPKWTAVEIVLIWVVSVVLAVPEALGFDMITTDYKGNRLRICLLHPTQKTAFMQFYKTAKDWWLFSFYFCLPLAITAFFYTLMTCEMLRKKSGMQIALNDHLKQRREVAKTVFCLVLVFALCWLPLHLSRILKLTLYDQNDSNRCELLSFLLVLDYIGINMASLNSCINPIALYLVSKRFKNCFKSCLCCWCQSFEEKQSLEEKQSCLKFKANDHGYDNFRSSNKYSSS
Outline: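 Membranes from porcine cerebellar tissue (ETB), kept at 4 °C and stored in Tris/NaCl/MgCl2 buffer pH 7.4 with protease inhibitors. Bound and free separated by glass-fiber filtration. Nonspecific binding measured with 1 μM ET-1.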

[2] = Time taken to decrease the plasma concentration to half of the maximum concentration when compound was administered intravenously in rats; assay type: ADME, organism-based; conditions: rat, iv
Outline: (§1)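 Male Sprague–Dawley rats, n = 4 per group. Vehicle: ethanol:propylene glycol:D5W (20:30:50) with 1 mol equiv NaOH. Dosing: 5 mg/kg iv jugular bolus, or 10 mg/kg oral gavage. Tail-vein plasma sampled 0.1 (iv only) to 12 h and analyzed by HPLC after extraction. Trapezoidal AUC extrapolated to infinity. F from dose-corrected oral versus iv AUC.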

[3] = Oral bioavailability in rat; assay type: ADME, organism-based; conditions: in vivo; outline: as §1
[4] = Area under curve was determined in portal blood of rat when administered intradermally; assay type: ADME, organism-based; parameters: concentration or dose not given beside the values; conditions: in the assay text read “intraduodenally” for “intradermally”
Outline: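 Male Sprague–Dawley rats (~225 g), fasted overnight and anesthetized with inactin (100 mg/kg ip). Pylorus ligated; carotid and portal vein catheterized. Intraduodenal dose 10 mg/kg at t = 0. Portal blood drawn at 10, 30 and 60 min; drug measured by HPLC-UV at 226 nm against plasma standards (0.01–50 μg/mL). AUC calculated by trapezoidal rule.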

[5] = Area under curve was determined in carotid blood of rat when administered intraduodenally; parameters: concentration or dose not given beside the values
[6] = Maximum concentration of compound in plasma administered orally to rats; assay type: ADME, organism-based; parameters: route oral; conditions: rat, po; outline: as §1

Compound	IC50 (Endothelin-1 receptor)	IC50 [1]	half-life [2]	bioavailability [3]	AUC [4]	AUC [5]	Cmax [6]
CCCCN(CCCC)C(=O)CN1C[C@H](c2cccnc2)[C@@H](C(=O)O)[C@@H]1c1ccc(OC)cc1	930 nM	> 100 µM					
CCCN(C)C(=O)CN1C[C@H](c2ccccc2)[C@@H](C(=O)O)[C@@H]1c1ccc(OC)cc1		> 100 µM					
CCCN(C)C(=O)CN1C[C@H](c2ccc(OC)cc2)[C@@H](C(=O)O)[C@@H]1c1ccc(OC)cc1	176 nM	16 µM					
CCCN(C)C(=O)CN1C[C@H](c2ccc(OC)c(OC)c2)[C@@H](C(=O)O)[C@@H]1c1ccc(OC)cc1	730 nM	31 µM					
CCCN(C)C(=O)CN1C[C@H](c2cccc3ccccc23)[C@@H](C(=O)O)[C@@H]1c1ccc(OC)cc1	2300 nM	32 µM					
CCCN(C)C(=O)CN1C[C@H](c2ccc3c(c2)CCC3)[C@@H](C(=O)O)[C@@H]1c1ccc(OC)cc1	310 nM	11 µM					
CCCN(C)C(=O)CN1C[C@H](c2ccc(OC)cc2OC)[C@@H](C(=O)O)[C@@H]1c1ccc(OC)cc1	407 nM	72 µM					
CCCN(C)C(=O)CN1C[C@H](c2ccc3ccccc3c2)[C@@H](C(=O)O)[C@@H]1c1ccc(OC)cc1	2300 nM	25 µM					
CCCN(C)C(=O)CN1C[C@H](c2ccc(F)c(F)c2)[C@@H](C(=O)O)[C@@H]1c1ccc(OC)cc1	310 nM	35 µM					
CCCN(C)C(=O)CN1C[C@H](c2cccc3occc23)[C@@H](C(=O)O)[C@@H]1c1ccc(OC)cc1		34 µM					
CCCN(C)C(=O)CN1C[C@H](c2ccc3ccoc3c2)[C@@H](C(=O)O)[C@@H]1c1ccc(OC)cc1	258 nM	13 µM					
CCCCN(CCCC)C(=O)CN1C[C@H](c2ccc3c(c2)OCO3)[C@@H](C(=O)O)[C@@H]1c1ccc(OC)cc1			210 min	68%	10700 ng·h/mL	5830 ng·h/mL	3200 ng/mL
CCCN(C)C(=O)CN1C[C@H](c2cccc(OC)c2)[C@@H](C(=O)O)[C@@H]1c1ccc(OC)cc1	1700 nM						
CCCN(C)C(=O)CN1C[C@H](c2ccc3c(c2)OCC3)[C@@H](C(=O)O)[C@@H]1c1ccc(OC)cc1	137 nM	6.4 µM					
CCCN(C)C(=O)CN1C[C@H](c2ccc3cc[nH]c3c2)[C@@H](C(=O)O)[C@@H]1c1ccc(OC)cc1	5100 nM	35 µM					

Further molecules by falling IC50 (Endothelin-1 receptor), results first:

IC50 (Endothelin-1 receptor)	IC50 [1]	half-life [2]	bioavailability [3]	AUC [4]	AUC [5]	Cmax [6]	Compound
130 nM	35 µM						CCCN(C)C(=O)CN1C[C@H](c2ccc3c(c2)OCCO3)[C@@H](C(=O)O)[C@@H]1c1ccc(OC)cc1
130 nM	19 µM						CCCN(C)C(=O)CN1C[C@H](c2ccc3c(c2)CCO3)[C@@H](C(=O)O)[C@@H]1c1ccc(OC)cc1
14 nM	77 µM						CCCCN(CCCC)C(=O)CN1C[C@H](c2ccc(F)cc2)[C@@H](C(=O)O)[C@@H]1c1ccc(OC)cc1
5 nM	16 µM						CCCCN(CCCC)C(=O)CN1C[C@H](c2cccc(F)c2)[C@@H](C(=O)O)[C@@H]1c1ccc(OC)cc1
3.7 nM	48 µM						CCCCN(CCCC)C(=O)CN1C[C@H](c2ccc(OC)cc2OC)[C@@H](C(=O)O)[C@@H]1c1ccc(OC)cc1
2 nM	11 µM						CCCCN(CCCC)C(=O)CN1C[C@H](c2cccc3occc23)[C@@H](C(=O)O)[C@@H]1c1ccc(OC)cc1
1.5 nM	17 µM						CCCCN(CCCC)C(=O)CN1C[C@H](c2ccc(F)c(F)c2)[C@@H](C(=O)O)[C@@H]1c1ccc(OC)cc1
1.5 nM							CCCCN(CCCC)C(=O)CN1C[C@H](c2ccc3c(c2)CCC3)[C@@H](C(=O)O)[C@@H]1c1ccc(OC)cc1
1.3 nM	4.1 µM						CCCCN(CCCC)C(=O)CN1C[C@H](c2ccc(OC)cc2)[C@@H](C(=O)O)[C@@H]1c1ccc(OC)cc1
1 nM	0.96 µM	282 min	68%	12200 ng·h/mL	6170 ng·h/mL	4000 ng/mL	CCCCN(CCCC)C(=O)CN1C[C@H](c2ccc3c(c2)OCC3)[C@@H](C(=O)O)[C@@H]1c1ccc(OC)cc1
0.8 nM							CCCCN(CCCC)C(=O)CN1C[C@H](c2ccc3c(c2)OCCO3)[C@@H](C(=O)O)[C@@H]1c1ccc(OC)cc1
0.7 nM	5 µM	282 min	38%	9000 ng·h/mL	6170 ng·h/mL	4700 ng/mL	CCCCN(CCCC)C(=O)CN1C[C@H](c2ccc3ccoc3c2)[C@@H](C(=O)O)[C@@H]1c1ccc(OC)cc1
0.6 nM	2.6 µM	66 min	33%	8830 ng·h/mL	3000 ng·h/mL	1500 ng/mL	CCCCN(CCCC)C(=O)CN1C[C@H](c2ccc3c(c2)CCO3)[C@@H](C(=O)O)[C@@H]1c1ccc(OC)cc1
0.5 nM	5.1 µM	192 min	39%	4000 ng·h/mL	2330 ng·h/mL	1600 ng/mL	CCCCN(CCCC)C(=O)CN1C[C@H](c2ccc3occc3c2)[C@@H](C(=O)O)[C@@H]1c1ccc(OC)cc1
